According to ChEMBL document CHEMBL1156597, “Structure-activity relationship of kahalalide F synthetic analogues” (J Med Chem, 2008):

Columns and labels:
SK-MEL-28 = test: Cytotoxicity against human SK-MEL-28 cells after 48 hrs by SRB assay; format: functional, cell-based; conditions: Homo sapiens, SK-MEL-28, 48 h; for CC50: read-out: LC50 (the source's name)
Procedure, shortened: (§1)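 Cells grown in RPMI 1640 with 10% FBS and penicillin/streptomycin at 37 °C and 5% CO₂, trypsinized, then seeded at 5 × 10³/well. After 18 h drug-free attachment, samples in DMSO/EtOH/PBS (0.5:0.5:99) were added for 48 h continuous exposure. Cells were fixed with cold TCA (1 h, 4 °C) and stained with SRB (10 min). Tris-solubilized stain read at 490 nm. Triplicate wells, mean ± SD; GI₅₀ derived.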

K562 = test: Cytotoxicity against human K562 cells after 48 hrs by SRB assay; format: functional; conditions: K562, 48 h; for CC50: read-out: LC50 (the source's name); procedure, shortened: as §1
[1] = Cytotoxicity against human IGROV-ET cells after 48 hrs by SRB assay; format: functional; conditions: for CC50: read-out: LC50 (the source's name); procedure, shortened: as §1
LoVo [2] = test: Cytotoxicity against human doxorubicin resistant LoVo cells after 48 hrs by SRB assay; format: functional; conditions: for CC50: read-out: LC50 (the source's name); procedure, shortened: as §1
[3] = Cytotoxicity against human HeLa-APL cells after 48 hrs by SRB assay; format: functional; procedure, shortened: as §1
PANC-1 = test: Cytotoxicity against human PANC1 cells after 48 hrs by SRB assay; format: functional; conditions: PANC-1, 48 h; for CC50: read-out: LC50 (the source's name); procedure, shortened: as §1
LoVo [4] = test: Cytotoxicity against human LoVo cells after 48 hrs by SRB assay; format: functional; conditions: for CC50: read-out: LC50 (the source's name)
LNCaP = test: Cytotoxicity against human LNcaP cells after 48 hrs by SRB assay; format: functional; conditions: for CC50: read-out: LC50 (the source's name); procedure, shortened: as §1
[5] = Cytotoxicity against human IGROV cells after 48 hrs by SRB assay; format: functional; conditions: for CC50: read-out: LC50 (the source's name); procedure, shortened: as §1
HeLa = test: Cytotoxicity against human HeLa cells after 48 hrs by SRB assay; format: functional; conditions: for CC50: read-out: LC50 (the source's name); procedure, shortened: as §1
HT-29 = test: Cytotoxicity against human HT29 cells after 48 hrs by SRB assay; format: functional, cell-based; conditions: Homo sapiens, HT-29, 48 h; for CC50: read-out: LC50 (the source's name); procedure, shortened: as §1
SK-BR-3 = test: Cytotoxicity against human SKBR3 cells after 48 hrs by SRB assay; format: functional; conditions: SK-BR-3, 48 h; for CC50: read-out: LC50 (the source's name); procedure, shortened: as §1
A549 = test: Cytotoxicity against human A549 cells after 48 hrs by SRB assay; format: functional, cell-based; conditions: Homo sapiens, A549, 48 h; procedure, shortened: as §1
DU-145 = test: Cytotoxicity against human DU145 cells after 48 hrs by SRB assay; format: functional, cell-based; conditions: Homo sapiens, DU-145, 48 h; for CC50: read-out: LC50 (the source's name); procedure, shortened: as §1

Compound: C/C=C1\NC(=O)[C@H](Cc2ccccc2)NC(=O)[C@@H](C(C)C)NC(=O)[C@@H]([C@H](C)CC)NC(=O)[C@H](NC(=O)[C@H](NC(=O)[C@H](CCCN)NC(=O)[C@H]2CCCN2C(=O)[C@H](NC(=O)[C@@H](NC(=O)[C@@H](NC(=O)[C@H](NC(=O)CC[C@@H](C)[C@H]2CC[C@H]3[C@@H]4CC[C@@H]5C[C@H](OC(=O)C(F)(F)F)CC[C@]5(C)[C@H]4CC[C@]23C)C(C)C)[C@@H](C)O)C(C)C)C(C)C)[C@H](C)CC)[C@H](C)OC(=O)[C@H](C(C)C)NC1=O
- GI50 (SK-MEL-28): 0.19 µM
- GI50 (SK-MEL-28; read-out: GI50): 0.209 µM
- CC50 (SK-MEL-28): 0.172 µM
- GI50 (K562): 0.967 µM
- TGI (K562): 0.795 µM
- CC50 (K562): 1.17 µM
- GI50 [1]: 0.406 µM
- GI50 ([1]; read-out: GI50): 0.352 µM
- CC50 [1]: 0.468 µM
- GI50 (LoVo [2]): 0.227 µM
- TGI (LoVo [2]): 0.22 µM
- CC50 (LoVo [2]): 0.211 µM
- GI50 [3]: 1.04 µM
- LC50 (concentration giving 50% net cell kill) [3]: 0.638 µM
- TGI [3]: 0.802 µM
- GI50 (PANC-1): 1.64 µM
- TGI (PANC-1): 1.44 µM
- CC50 (PANC-1): 1.44 µM
- GI50 (LoVo [4]): 0.34 µM
- TGI (LoVo [4]): 0.374 µM
- CC50 (LoVo [4]): 0.795 µM
- GI50 (LNCaP): 0.851 µM
- TGI (LNCaP): 0.912 µM
- CC50 (LNCaP): 0.98 µM
- GI50 [5]: 0.5 µM
- GI50 ([5]; read-out: GI50): 0.375 µM
- CC50 [5]: 0.404 µM
- GI50 (HeLa): 1.07 µM
- TGI (HeLa): 0.978 µM
- CC50 (HeLa): 0.886 µM
- GI50 (HT-29): 0.387 µM
- TGI (HT-29): 0.45 µM
- CC50 (HT-29): 0.761 µM
- TGI (SK-BR-3): 0.166 µM
- GI50 (SK-BR-3; read-out: GI50): 0.118 µM
- CC50 (SK-BR-3): 0.233 µM
- GI50 (A549): 0.949 µM
- LC50 (A549): 0.851 µM
- GI50 (A549; read-out: GI50): 1.06 µM
- GI50 (DU-145): 0.524 µM
- GI50 (DU-145; read-out: GI50): 0.394 µM
- CC50 (DU-145): 0.568 µM

Compound: C/C=C1\NC(=O)[C@H](Cc2ccccc2)NC(=O)[C@@H](C(C)C)NC(=O)[C@@H]([C@H](C)CC)NC(=O)[C@H](NC(=O)[C@H](NC(=O)[C@H](CCCN)NC(=O)[C@H]2CCCN2C(=O)[C@H](NC(=O)[C@@H](NC(=O)[C@@H](NC(=O)[C@H](NC(=O)CCCCCCCCCCCCCCC)C(C)C)[C@@H](C)O)C(C)C)C(C)C)[C@H](C)CC)[C@H](C)OC(=O)[C@H](C(C)C)NC1=O
- GI50 (SK-MEL-28): 0.123 µM
- GI50 (SK-MEL-28; read-out: GI50): 0.138 µM
- CC50 (SK-MEL-28): 0.11 µM
- GI50 (K562): 0.124 µM
- TGI (K562): 0.314 µM
- CC50 (K562): 0.703 µM
- GI50 [1]: 0.14 µM
- GI50 ([1]; read-out: GI50): 0.345 µM
- CC50 [1]: 0.0791 µM
- GI50 (LoVo [2]): 0.264 µM
- TGI (LoVo [2]): 0.262 µM
- CC50 (LoVo [2]): 0.258 µM
- GI50 [3]: 0.326 µM
- LC50 (concentration giving 50% net cell kill) [3]: 0.513 µM
- TGI [3]: 0.479 µM
- GI50 (PANC-1): 0.203 µM
- TGI (PANC-1): 1.37 µM
- CC50 (PANC-1): 1.3 µM
- GI50 (LoVo [4]): 0.3 µM
- TGI (LoVo [4]): 0.293 µM
- CC50 (LoVo [4]): 0.286 µM
- GI50 (LNCaP): 0.129 µM
- TGI (LNCaP): 0.118 µM
- CC50 (LNCaP): 0.107 µM
- GI50 [5]: 0.0926 µM
- GI50 ([5]; read-out: GI50): 0.191 µM
- CC50 [5]: 0.0622 µM
- CC50 (HeLa): 0.151 µM
- CC50 (HT-29): 0.0727 µM
- GI50 (SK-BR-3): 0.0398 µM
- GI50 (SK-BR-3; read-out: GI50): 0.0439 µM
- CC50 (SK-BR-3): 0.036 µM
- GI50 (A549): 0.126 µM
- LC50 (A549): 0.117 µM
- GI50 (A549; read-out: GI50): 1.37 µM
- GI50 (DU-145): 0.126 µM
- GI50 (DU-145; read-out: GI50): 0.145 µM
- CC50 (DU-145): 0.111 µM
